Source: ChEMBL document CHEMBL3102766, “Thiodiketopiperazines from the marine-derived fungus Phoma sp. OUCMDZ-1847” (J Nat Prod, 2014)
Activity calls are given as the source filed them. The calls are words filed in the database; no cut-off is given here.

Tests used:
Assay type in all cases: functional, cell-based
K562 = experiment: Cytotoxicity against human K562 cells after 72 hrs by MTT assay; conditions: for IC50: K562, 72 h
MGC-803 = experiment: Cytotoxicity against human MGC803 cells after 24 hrs by SRB assay; conditions: for IC50: MGC-803, 24 h
Method in brief: (§1)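 Cytotoxicity against the tumor cell lines was read out by the SRB method, with adriamycin run as the positive control.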

HL-60 = experiment: Cytotoxicity against human HL60 cells after 72 hrs by MTT assay; conditions: for IC50: HL-60, 72 h
HCT-116 = experiment: Cytotoxicity against human HCT116 cells after 72 hrs by MTT assay; conditions: for IC50: HCT-116, 72 h
A549 = experiment: Cytotoxicity against human A549 cells after 24 hrs by SRB assay; conditions: for IC50: A549, 24 h; method in brief: as §1

| SMILES | Activity (K562) | Activity (MGC-803) | Activity (HL-60) | Activity (HCT-116) | Activity (A549) | IC50 (K562) [µM] | IC50 (MGC-803) [µM] | IC50 (HL-60) [µM] | IC50 (HCT-116) [µM] | IC50 (A549) [µM] |
| --- | --- | --- | --- | --- | --- | --- | --- | --- | --- | --- |
| O=C1C[C@H]2S[C@@]34C[C@@H]1[C@@H]([C@H]2O)N3C(=O)[C@@]12C[C@H]3C(=O)[C@@H](S1)[C@H](O)[C@H](O)[C@H]3N2C4=O | inactive | inactive | inactive | inactive | inactive | – | – | – | – | – |
| O=C1C[C@H](O)[C@H](O)[C@@H]2[C@H]1C[C@@]13SS[C@]4(C[C@H]5C(=O)C[C@H](O)[C@H](O)[C@H]5N4C1=O)C(=O)N23 | inactive | inactive | inactive | inactive | inactive | – | – | – | – | – |
| O=C1C[C@H]2SS[C@@]34C[C@@H]1[C@@H]([C@H]2O)N3C(=O)[C@@]12C[C@H]3C(=O)C[C@@H](S1)[C@H](O)[C@H]3N2C4=O | inactive | inactive | inactive | inactive | inactive | – | – | – | – | – |
| O=C1C[C@@H]2SS[C@@]34C[C@@H]1[C@@H]([C@H]2O)N3C(=O)[C@@]12C[C@H]3C(=O)[C@H](S1)[C@H](O)[C@H](O)[C@H]3N2C4=O | inactive | inactive | inactive | inactive | inactive | – | – | – | – | – |
| O=C1C[C@@H]2SS[C@@]34C[C@@H]1[C@@H]([C@H]2O)N3C(=O)[C@@]12C[C@H]3C(=O)C[C@H](SS1)[C@H](O)[C@H]3N2C4=O | inactive | inactive | inactive | inactive | inactive | – | – | – | – | – |
| CS[C@@]12CC3=CC=C[C@H](O)[C@H]3N1C(=O)/C(=C/c1ccccc1)NC2=O | inactive | inactive | inactive | inactive | inactive | – | – | – | – | – |
| O=C1C=C[C@H](O)[C@@H]2[C@@H]1C[C@@]13SS[C@]4(C[C@H]5C(=O)C=C[C@H](O)[C@H]5N4C1=O)C(=O)N23 | – | – | – | – | – | 4.6 | 5.2 | 1.6 | > 10 | > 10 |
| CS[C@@]12C[C@@H]3C(=O)C=C[C@H](O)[C@H]3N1C(=O)[C@]1(SC)C[C@@H]3C(=O)C=C[C@H](O)[C@H]3N1C2=O | – | – | – | – | – | > 10 | 4.2 | 3.5 | 4 | > 10 |
| O=C1N2[C@H]3[C@H](C[C@]24SS[C@]12C[C@H]1[C@@H]([C@@H](O)CC[C@@H]1O)N2C4=O)[C@@H](O)CC[C@@H]3O | inactive | inactive | inactive | inactive | inactive | – | – | – | – | – |
| CS[C@@]1(Cc2ccccc2)NC(=O)[C@]2(SC)CC3=CC=C[C@H](O)[C@H]3N2C1=O | – | – | – | – | – | > 10 | 8.5 | > 10 | > 10 | > 10 |
| O=C1C=C[C@H](O)[C@@H]2[C@@H]1C[C@@]13SS[C@]4(C[C@H]5C(=O)C[C@H](O)[C@H](O)[C@H]5N4C1=O)C(=O)N23 | – | – | – | – | – | > 10 | 3.4 | 3.5 | 7.1 | > 10 |
| O=C1C[C@@H]2S[C@@]34C[C@@H]1[C@@H]([C@H]2O)N3C(=O)[C@@]12C[C@H]3C(=O)C[C@H](S1)[C@H](O)[C@H]3N2C4=O | inactive | inactive | inactive | inactive | inactive | – | – | – | – | – |
| COc1cccc2c1C(=O)c1c(O)c3c(c(O)c1C2=O)C[C@@](O)(C(=O)CO)C[C@@H]3O[C@H]1C[C@H](N)[C@H](O)[C@H](C)O1 [DOXORUBICIN] | – | – | – | – | – | – | 0.17 | – | – | 0.16 |
| O=C1C=C[C@H](O)[C@@H]2[C@@H]1C[C@@]13SS[C@]4(C[C@@H]5C(=O)C=C[C@H](O)[C@H]5N4C1=O)C(=O)N23 [EPICORAZINE A] | – | – | – | – | – | 1.5 | 2.7 | 0.05 | 0.33 | 2.3 |
